Measurements taken from ChEMBL document CHEMBL3616378 (J Med Chem, 2015).
pEC50, pIC50: −log10 of the molar value.

Legend:
[1] = biological target: Metabotropic glutamate receptor 3 (Homo sapiens, UniProt Q14832); assay: Agonist activity at wild type human recombinant mGlu3 receptor expressed in AV12 cells assessed as stimulation of Ca2+ mobilization after 1 hr by FLIPR assay; type: functional, cell-based
CYP3A4 = CYP3A4 (Homo sapiens, UniProt P08684); assay: Inhibition of human CYP3A4 at 10 uM; type: ADME
Chain of CYP3A4 (P08684 whole entry, canonical isoform): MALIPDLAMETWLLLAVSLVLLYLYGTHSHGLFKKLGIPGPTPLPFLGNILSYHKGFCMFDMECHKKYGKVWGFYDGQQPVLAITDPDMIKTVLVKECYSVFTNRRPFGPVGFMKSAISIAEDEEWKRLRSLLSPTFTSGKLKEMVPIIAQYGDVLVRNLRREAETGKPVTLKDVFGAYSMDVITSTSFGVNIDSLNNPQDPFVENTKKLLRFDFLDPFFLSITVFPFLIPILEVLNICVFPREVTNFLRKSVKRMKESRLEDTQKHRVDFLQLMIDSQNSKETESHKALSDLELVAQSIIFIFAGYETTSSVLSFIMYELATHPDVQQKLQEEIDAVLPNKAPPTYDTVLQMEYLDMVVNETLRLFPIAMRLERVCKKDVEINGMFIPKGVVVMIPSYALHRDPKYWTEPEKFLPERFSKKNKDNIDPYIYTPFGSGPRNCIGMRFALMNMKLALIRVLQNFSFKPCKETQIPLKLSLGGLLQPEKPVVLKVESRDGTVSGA
Procedure, shortened: (§1)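 Inhibition of human CYP isoforms was measured with the compound tested at 10 µM.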

CYP2C9 = CYP2C9 (Homo sapiens, UniProt P11712); assay: Inhibition of human CYP2C9 at 10 uM; type: ADME; procedure, shortened: as §1
Chain of CYP2C9 (P11712 whole entry): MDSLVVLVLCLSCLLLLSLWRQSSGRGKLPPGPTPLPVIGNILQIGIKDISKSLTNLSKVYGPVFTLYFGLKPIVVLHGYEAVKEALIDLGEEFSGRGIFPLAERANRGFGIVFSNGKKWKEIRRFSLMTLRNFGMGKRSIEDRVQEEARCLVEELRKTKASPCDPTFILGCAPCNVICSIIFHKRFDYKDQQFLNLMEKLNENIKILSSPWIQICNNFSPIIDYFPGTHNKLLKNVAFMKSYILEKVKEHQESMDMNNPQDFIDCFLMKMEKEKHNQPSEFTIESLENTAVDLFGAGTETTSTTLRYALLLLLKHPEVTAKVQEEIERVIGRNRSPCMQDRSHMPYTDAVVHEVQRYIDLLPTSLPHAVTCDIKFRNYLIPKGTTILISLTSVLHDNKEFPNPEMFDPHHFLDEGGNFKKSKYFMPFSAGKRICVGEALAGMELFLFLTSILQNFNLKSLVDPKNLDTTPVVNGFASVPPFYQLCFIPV

[2] = Fraction unbound in rat plasma; type: ADME, cell-free
[3] = AUC (0 to 24 hrs) in Sprague-Dawley rat at 1 mg/kg, iv; type: ADME, organism-based; design: time < 24 hr, dose 1 mg/kg, route intravenous; details: in vivo
Procedure, shortened: (§2)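 Fasted male Sprague–Dawley rats (~250 g) received a single dose of compound dissolved in water and adjusted to pH 7–7.5 with NaOH, given iv, by oral gavage or ip. Serial blood samples (11–12 per rat) were drawn from a jugular vein catheter into EDTA and kept frozen. Plasma was mixed with methanol:water (1:1) containing an analogue internal standard for analysis. Mean plasma parameters are reported.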

[4] = AUC (0 to 24 hrs) in Sprague-Dawley rat at 1 mg/kg, ip; type: ADME, organism-based; design: dose 1 mg/kg, time < 24 hr, route intraperitoneal; details: in vivo; procedure, shortened: as §2
[5] = Bioavailability in Sprague-Dawley rat at 1 mg/kg, ip; type: ADME, organism-based; details: in vivo; procedure, shortened: as §2
[6] = Half life in Sprague-Dawley rat at 3 mg/kg, ip; type: ADME, organism-based; details: in vivo; procedure, shortened: as §2
[7] = Bioavailability in Sprague-Dawley rat at 3 mg/kg, ip; type: ADME, organism-based; details: in vivo; procedure, shortened: as §2
[8] = Plasma concentration in Sprague-Dawley rat at 10 mg/kg, ip after 0.5 hrs; type: ADME, organism-based
Procedure, shortened: (§3)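 Separate experiment: single ip doses of 1, 3 and 10 mg/kg to rats, compound in water adjusted to pH 7–7.5 with NaOH; plasma (with csf) sampled at 0.5, 1 and 4 h; mean plasma concentrations ± SEM reported.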

[9] = Plasma concentration in Sprague-Dawley rat at 1 mg/kg, ip after 1 hr; type: ADME, organism-based; procedure, shortened: as §3
[10] = Plasma concentration in Sprague-Dawley rat at 10 mg/kg, ip after 4 hrs; type: ADME, organism-based; procedure, shortened: as §3
[11] = biological target: Metabotropic glutamate receptor 4 (Homo sapiens, UniProt Q14833); assay: Antagonist activity at human recombinant mGlu4 receptor expressed in AV12 cells assessed as inhibition of glutamate-stimulated Ca2+ mobilization after 1 hr by FLIPR assay; type: functional, cell-based
Chain of Metabotropic glutamate receptor 4 (Q14833 whole entry): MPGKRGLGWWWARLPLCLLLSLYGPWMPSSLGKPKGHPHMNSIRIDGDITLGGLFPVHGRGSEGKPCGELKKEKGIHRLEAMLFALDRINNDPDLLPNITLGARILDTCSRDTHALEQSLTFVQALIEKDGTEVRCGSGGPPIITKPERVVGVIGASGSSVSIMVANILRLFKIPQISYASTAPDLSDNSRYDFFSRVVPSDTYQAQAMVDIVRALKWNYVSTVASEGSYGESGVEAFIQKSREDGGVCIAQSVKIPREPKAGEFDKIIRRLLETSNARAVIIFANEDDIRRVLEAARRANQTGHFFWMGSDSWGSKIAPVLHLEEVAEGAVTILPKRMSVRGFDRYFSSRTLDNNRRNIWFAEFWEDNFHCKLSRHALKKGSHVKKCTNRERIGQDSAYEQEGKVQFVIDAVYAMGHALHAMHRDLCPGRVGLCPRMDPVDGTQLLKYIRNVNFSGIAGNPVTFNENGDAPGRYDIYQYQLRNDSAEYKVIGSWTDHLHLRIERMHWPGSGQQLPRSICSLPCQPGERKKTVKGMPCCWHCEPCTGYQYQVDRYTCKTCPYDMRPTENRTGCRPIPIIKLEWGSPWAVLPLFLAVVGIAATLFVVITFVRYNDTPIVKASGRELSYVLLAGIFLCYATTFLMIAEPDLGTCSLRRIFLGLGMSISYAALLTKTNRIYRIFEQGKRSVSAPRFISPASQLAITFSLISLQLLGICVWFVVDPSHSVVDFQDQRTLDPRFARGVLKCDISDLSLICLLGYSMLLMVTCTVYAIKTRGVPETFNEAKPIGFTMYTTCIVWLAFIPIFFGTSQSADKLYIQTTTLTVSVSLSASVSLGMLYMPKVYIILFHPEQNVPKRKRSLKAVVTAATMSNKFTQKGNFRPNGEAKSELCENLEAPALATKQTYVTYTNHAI

[12] = Drug level in Sprague-Dawley rat cerebrospinal fluid at 3 mg/kg, ip after 4 hrs; type: ADME, organism-based; details: read-out: Drug uptake
Procedure, shortened: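 Male Sprague–Dawley rats received single ip doses of 1, 3 or 10 mg/kg. Cerebrospinal fluid and plasma levels were determined at 0.5, 1 and 4 h. Mean csf concentration (nM ± SEM) is reported.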

Rattus norvegicus [13] = assay: Toxicity in Sprague-Dawley rat assessed as impairment of neuromuscular coordination at 10 mg/kg, ip after 1 hr by rotarod test; type: organism-based; details: in vivo
Rattus norvegicus [14] = assay: Toxicity in Sprague-Dawley rat assessed as impairment of neuromuscular coordination at 10 mg/kg, ip after 2 to 3 hrs by rotarod test; type: organism-based; details: in vivo

Chain of Metabotropic glutamate receptor 3 (Q14832 whole entry): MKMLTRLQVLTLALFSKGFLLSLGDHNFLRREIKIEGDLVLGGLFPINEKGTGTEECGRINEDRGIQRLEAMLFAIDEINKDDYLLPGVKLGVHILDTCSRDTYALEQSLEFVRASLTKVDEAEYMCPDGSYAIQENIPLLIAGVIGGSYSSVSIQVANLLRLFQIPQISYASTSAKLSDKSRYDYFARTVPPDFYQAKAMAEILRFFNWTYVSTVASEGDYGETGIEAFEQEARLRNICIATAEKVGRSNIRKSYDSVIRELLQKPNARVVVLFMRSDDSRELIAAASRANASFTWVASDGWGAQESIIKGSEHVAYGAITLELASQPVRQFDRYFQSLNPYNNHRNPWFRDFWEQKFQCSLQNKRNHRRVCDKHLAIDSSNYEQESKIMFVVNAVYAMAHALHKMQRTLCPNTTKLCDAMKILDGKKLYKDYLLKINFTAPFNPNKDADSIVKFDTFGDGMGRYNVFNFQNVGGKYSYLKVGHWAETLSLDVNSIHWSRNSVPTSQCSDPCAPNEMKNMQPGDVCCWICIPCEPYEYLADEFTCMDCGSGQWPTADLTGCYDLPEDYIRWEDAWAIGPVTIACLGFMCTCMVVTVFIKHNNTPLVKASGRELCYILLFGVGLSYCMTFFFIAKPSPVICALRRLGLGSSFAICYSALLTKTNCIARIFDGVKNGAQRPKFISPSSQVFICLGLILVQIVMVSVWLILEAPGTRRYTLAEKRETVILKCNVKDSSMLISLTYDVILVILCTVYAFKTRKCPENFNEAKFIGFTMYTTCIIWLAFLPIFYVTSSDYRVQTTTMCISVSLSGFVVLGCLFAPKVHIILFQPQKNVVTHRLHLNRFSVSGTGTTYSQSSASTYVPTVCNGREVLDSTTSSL

N[C@@]1(C(=O)O)C[C@@H](Sc2nc[nH]n2)[C@H]2[C@H](C(=O)O)[C@H]21
pEC50 [1]: 5.25 | inhibition at 10 µM (CYP3A4): < 10% | inhibition at 10 µM (CYP2C9): < 10% | fraction unbound [2]: > 0.98 | AUC(0-t) at 24 h [3]: 4.91 µM·h | AUC(0-t) at 24 h [4]: 6.01 µM·h | bioavailability [5]: 122% | half-life [6]: 3.2 h | bioavailability [7]: 73% | concentration at 0.5 h [8]: 40.1 µM | concentration at 1 h [9]: 3.01 µM | concentration at 4 h [10]: 3.02 µM | pIC50 [11]: < 4.90 | concentration at 4 h [12]: 0.0275 µM | Activity (Rattus norvegicus [13]): Toxic | Activity (Rattus norvegicus [14]): Non-toxic
